Like-named read-outs stand apart in the source and are kept apart here.
Key:
RCAS-based DIPG tumors = assay: Survival study in tumor-bearing RCAS mice; type: in vivo
Method in brief: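 DIPG was induced in 3–5-day-old Ntva/p53fl/fl pups by pontine injection of DF1 cells carrying RCAS-PDGFB, H3K27M-GFP, CRE and luciferase. From day 21–24, over 2 weeks, mice received one of: intraperitoneal 10 mg/kg in 10% DMSO/36% PEG/54% PBS; intraperitoneal vehicle; or one or four CEDs of 10 μl, 100 μM in 1% DMSO/PBS (or vehicle), 72 h apart, each over 6 min. End point was ≥10% weight loss on two consecutive measurements, or other end points. Survival was analysed by log-rank.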

[1] = 11 patients, oral formulation; cited from earlier work
Safety in mice = type: in vivo
[2] = test system: SF8628 orthotopic DIPG tumors; assay: Orthotopic SF8628 xenograft, histology after treatment; type: in vivo, SCID mice
Method in brief: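 NOD/SCID mice received 1 million luciferase-transduced SF8628 cells stereotactically into the pons (1.0 mm right, 0.5 mm posterior, 5.0 mm deep from lambda). Treatment started 21–24 days later over 2 weeks, using four CED infusions about 72 h apart, each over 6 min at 1.67 μl/min. Brains were then harvested. Nuclei on H&E and Ki67+ nuclei were counted on ≥5 40× fields. Apoptosis index was Cc3+ cells divided by tumour area × cellularity. H3Ac+ nuclei were counted per 10× field after colour deconvolution, Gaussian blur and thresholding.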

[3] = primate studies, oral delivery; cited from earlier work
[4] = test system: luciferase-tagged SF8628 flank tumors; assay: Flank model of DIPG, intraperitoneal treatment; type: in vivo, athymic-nude mice
Method in brief: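 Athymic-nude mice received subcutaneous right-flank implants of 40-mm3 chunks of luciferase-tagged SF8628 tumours grown in other nude mice. Tumour presence was confirmed by luciferase scan at 1 week. Dosing began at a mean caliper volume of 140 mm3: reference HDAC inhibitor 10 mg/kg, test compound 12 mg/kg (molecular-weight adjusted), or vehicle (10% DMSO, 36% PEG, 54% PBS). Dosing stopped at 1500 mm3 or euthanasia end points. Tumours were harvested on the last treatment day for acetylated-H3 immunoblot with GAPDH as loading control.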

[5] = four CED doses at 72-hour intervals

Cc1[nH]c2ccccc2c1CCNCc1ccc(/C=C/C(=O)NO)cc1 [panobinostat]
median survival (RCAS-based DIPG tumors; 4× CED, 10 μl 100 μM, 72 hours apart): 63 days
median survival (RCAS-based DIPG tumors; intraperitoneally, 10 mg/kg, over 2 weeks): 35 days
median survival (RCAS-based DIPG tumors; single CED session, 10 μl 100 μM): 37.5 days
detection in CSF [1]: not detected
toxicity after systemic injections (Safety in mice): significant toxicities including weight loss
H3Ac in tumor cells versus intraperitoneal vehicle [2, 5]: increase in H3Ac in tumor cells
Ki67+ cycling cells versus vehicle [2, 5]: decrease in overall Ki67^+ cycling cells
apoptotic cell death, cleaved caspase-3 positive cells [2, 5]: increase in apoptotic cell death
tumor cellularity versus vehicle ([2]; four CED doses at 72-hour intervals, H&E): decrease in tumor cellularity
histological effects (cellularity, Ki67, Cc3, H3Ac) ([2]; systemic treatment): failed to achieve any of these results
detection in CSF [3]: failed at detecting significant amounts
H3Ac in tumors by Western blotting ([4]; animals sacrificed on the last day of treatment): recovery of H3Ac
tumor growth compared to vehicle ([4]; caliper tumor volume, daily intraperitoneal for 2 weeks): slowed down tumor growth
